High-throughput results (PubChem)
core dimer inh = blocks dimerization of HCV core protein; 300,000 tested, 0.33% active; inhibition, % at 5 µM; TR-FRET GST/Flag-core106 dimerization, 1536-well;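 active means inhibition above the mean of all tested compounds plus 3 SD, set per screening campaign, cut at about 45% in these data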
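Material: Tagged HCV core106 pair (GST and Flag) | Amount: GST-core106 13.5 nM, Flag-core106 17 nM | Medium: KF-containing HEPES buffer, pH 7.45, DTT, CHAPS, BSA | Reagent: Eu donor and XL665 acceptor anti-tag antibodies | Schedule: 4 h at 22.5 °C | Technique: Time-resolved FRET, ex 340 nm, em 617 and 671 nm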
Tb MetRS inh = blocks T. brucei methionyl-tRNA synthetase activity | purified T. brucei MetRS, ATP depletion, Kinase-Glo luminescence | inhibition, % at 11.9 µM | 360,000 tested, 0.4% active | AID 624268;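 active means inhibition above a per-plate cutoff of the control wells' mean inhibition plus 3 SD, cut at about 5.5% in these data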
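Test system: purified T. brucei MetRS enzyme. Also added: ATP, methionine and E. coli bulk tRNA substrates. Compound: 11.9 µM single point. Schedule: 15 min enzyme-compound preincubation, 2 h reaction, 10 min detection, 25 °C. Signal: luciferase luminescence of residual ATP, Kinase-Glo. Evaluation: percent inhibition versus plate control medians. Controls: DMSO wells, low control.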
Lipid droplet = hepatic lipid droplet formation modulation. inhibition, % at 6.5 µM. AML12 mouse hepatocytes, oleate lipid droplets, BODIPY imaging. 240,000 tested, 0.4% active;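 active means lipid droplet intensity inhibited by at least 50%, with more than 500 cells counted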
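material = mouse AML12 hepatocyte cell line, fixed after treatment | also added = 100 µM oleic acid challenge | doses = compound at 6.5 µM only | schedule = overnight exposure | technique = Image-based BODIPY and DAPI two-channel analysis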
NS3 helicase inh = blocks Hepatitis C virus NS3 helicase unwinding; NS3 helicase DNA unwinding, Cy5 molecular beacon fluorescence; inhibition, % at 10.9 µM; 290,000 tested, 0.56% active;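 active means inhibition above the mean of all tested compounds plus 3 SD, set per campaign, cut at about 35% in these data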
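Control set: DMSO versus 110 µM thioflavine S; Material: NS3 helicase fragment of HCV; Measured by: Cy5 fluorescence at 0 and 60 min, beacon hairpin quenching; Read-out basis: percent inhibition from t60/t0 fluorescence ratio; Times: reaction time 60 min, 25 °C; Repeats: single replicate; Compound dosing: single dose, 10.9 µM nominal final, DMSO 0.8% final.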
Hep lipid conf = confirmation of inhibitors of hepatic lipid droplet formation. shares compounds with Lipid droplet. 870 tested, 65% active. AML12 mouse hepatocytes, BODIPY lipid droplet imaging; droplets induced with 100 µM oleic acid. inhibition, % at 5.2 µM. AID 463183;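 active means inhibition of lipid droplet metric at least 50%, with more than 300 cells in each of four replicates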
AML12 tox img = AML12 hepatocyte cytotoxicity (counter-screen); AML12 mouse hepatocytes, DAPI nuclear morphology cytotoxicity imaging; active compounds read high; cells fed 100 µM oleate overnight; shares compounds with Lipid droplet; 870 tested, 3% active; z-score at 5 µM; in the data active means z-score above about 6.3;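 further: compound exposure lasted overnight at 37 °C before fixation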
AML12 tox conf = AML12 hepatocyte cytotoxicity, confirmed; cytotoxicity, % at 50 µM; shares compounds with Lipid droplet; 530 tested, under 10 active; AML12 mouse hepatocyte viability, ATP luminescence; cells loaded with 100 µM oleic acid;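 active means cytotoxicity above 50% in each of four replicates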;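 further: compound exposure lasted overnight at 37 °C before the ATP read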
Numbers stand for hits. The list is not random: actives were taken first. Their share in the collection is about 1.3%.

How did O=C(Nc1ccc([N+](=O)[O-])cn1)c1cc(-c2cccc(Cl)c2)nc2ccccc12 do in these assays?
core dimer inh: inactive; Tb MetRS inh: inactive; Lipid droplet: 67.8; NS3 helicase inh: inactive; Hep lipid conf: inactive; AML12 tox img: inactive

How did CCC(C)(C)NC(=O)C(c1ccc(OC)cc1)N(Cc1ccco1)C(=O)CCC(=O)Nc1cc(C)on1 (stereo not drawn) do in these assays?
core dimer inh: inactive; Tb MetRS inh: inactive; Lipid droplet: inactive; NS3 helicase inh: inactive

What do the screens show for `COc1ccc(C(C(=O)NC(C)(C)C)N(Cc2ccco2)C(=O)CCC(=O)Nc2cc(C)on2)cc1` (stereo not drawn)?
core dimer inh: inactive; Tb MetRS inh: inactive; Lipid droplet: 52.2; NS3 helicase inh: inactive; Hep lipid conf: 69.5; AML12 tox img: inactive; AML12 tox conf: inactive

What do the screens show for `C[C@@H]1CN([C@@H](C)CO)C(=O)c2cc(Br)cnc2O[C@H]1CN(C)C(=O)Cc1ccccn1`?
Tb MetRS inh: inactive

Results for COc1cccc(NC(=O)CSc2nc3ccccc3nc2N2CCCC2)c1 ?
core dimer inh: inactive; Tb MetRS inh: inactive; Lipid droplet: 58.3; NS3 helicase inh: inactive; Hep lipid conf: 99.2; AML12 tox img: inactive; AML12 tox conf: inactive

How did Cc1ccccc1OCc1nnc(SCC(=O)Nc2ccc3c(c2)oc2ccccc23)n1C do in these assays?
core dimer inh: inactive; Tb MetRS inh: inactive; Lipid droplet: 93; NS3 helicase inh: inactive; Hep lipid conf: inactive; AML12 tox img: inactive

What do the screens show for `CCOc1ccc(CN(C)C(=O)CNC(=O)c2ccc3ccccc3c2)cc1OC`?
core dimer inh: inactive; Tb MetRS inh: inactive; Lipid droplet: 88.0; NS3 helicase inh: inactive; Hep lipid conf: 106.7; AML12 tox img: inactive; AML12 tox conf: inactive

What do the screens show for `O=C(Nc1ccc([N+](=O)[O-])cn1)c1cc(-c2cccc(Br)c2)nc2ccccc12`?
core dimer inh: inactive; Tb MetRS inh: inactive; Lipid droplet: 63.6; NS3 helicase inh: inactive; Hep lipid conf: 64.2; AML12 tox img: inactive; AML12 tox conf: inactive

What do the screens show for `O=C(N/N=C/c1cn(-c2cccs2)nc1-c1ccccc1)c1ccccc1Br`?
core dimer inh: inactive; Tb MetRS inh: inactive; Lipid droplet: inactive; NS3 helicase inh: inactive

How did COc1ccc(Cc2nc3ccc(C(=O)NCCc4ncccc4C)cc3o2)cc1OC do in these assays?
Tb MetRS inh: inactive

Results for O=C(Nc1ccnn1C1CCN(C(=O)c2cc(Cl)ccc2F)CC1)C1CCOC1 (stereo not drawn) ?
core dimer inh: inactive; Tb MetRS inh: inactive; Lipid droplet: inactive; NS3 helicase inh: inactive

How did NC(=O)c1cc(S(=O)(=O)NCc2cccs2)cs1 do in these assays?
core dimer inh: inactive; Tb MetRS inh: inactive; Lipid droplet: inactive; NS3 helicase inh: inactive

What do the screens show for `COc1ccc2c(c1)c(CC(=O)Nc1ccc(C(C)=O)cc1)c(C)n2C(=O)c1ccc(Cl)cc1`?
core dimer inh: inactive; Tb MetRS inh: inactive; Lipid droplet: 72.9; NS3 helicase inh: inactive; Hep lipid conf: 77.1; AML12 tox img: inactive; AML12 tox conf: inactive

What do the screens show for `CCc1cccc(NC(=O)CCCn2nc(CC)n3c(cc4occc43)c2=O)c1`?
core dimer inh: inactive; Tb MetRS inh: inactive; Lipid droplet: 52.8; NS3 helicase inh: inactive; Hep lipid conf: 94.2; AML12 tox img: inactive; AML12 tox conf: inactive

What do the screens show for `COc1nc(C)nc2c1ccc1ccccc12`?
core dimer inh: inactive; Tb MetRS inh: inactive; Lipid droplet: 52; NS3 helicase inh: inactive; Hep lipid conf: inactive; AML12 tox img: inactive

What do the screens show for `O=C(Nc1ccc(Nc2ccncc2)cc1)c1ccc([N+](=O)[O-])cc1`?
core dimer inh: inactive; Tb MetRS inh: inactive; Lipid droplet: inactive; NS3 helicase inh: inactive

What do the screens show for `O=C1Nc2ccccc2CCc2ccccc21`?
Tb MetRS inh: inactive

How did O=C(CC1CCCC1)NCCS(=O)(=O)N1CCN(c2ccccc2)CC1 do in these assays?
Tb MetRS inh: inactive

What do the screens show for `Cc1cc(N2CCN(C(C(=O)NC3CCCC3)c3ccc(-c4ccccc4)cc3)CC2)c2ccccc2n1` (stereo not drawn)?
Tb MetRS inh: inactive

Results for Cc1ccc(NC(=O)CCCc2c[nH]c3ccccc23)nc1 ?
core dimer inh: inactive; Tb MetRS inh: inactive; Lipid droplet: 82.6; NS3 helicase inh: inactive; Hep lipid conf: inactive; AML12 tox img: inactive

Results for Cc1ccc(-c2[nH]c3ccccc3c2SCCNC(=O)c2ccc(S(=O)(=O)N3CCOCC3)cc2)cc1 ?
core dimer inh: inactive; Tb MetRS inh: inactive; Lipid droplet: 54; NS3 helicase inh: inactive; Hep lipid conf: 91; AML12 tox img: inactive; AML12 tox conf: inactive

Results for CCCCCCCNC(=O)C1(CC2CC(c3ccc(Cl)cc3)=NO2)CCN(C(=O)c2ccccc2)CC1 (stereo not drawn) ?
core dimer inh: inactive; Tb MetRS inh: inactive; Lipid droplet: inactive; NS3 helicase inh: inactive

How did CCCOc1ccc(/C=N/Nc2ccccc2[N+](=O)[O-])c(OCCC)c1 do in these assays?
core dimer inh: inactive; Tb MetRS inh: inactive; Lipid droplet: 81; NS3 helicase inh: inactive; Hep lipid conf: 113; AML12 tox img: inactive; AML12 tox conf: inactive

What do the screens show for `COc1ccc(NC(=O)CSc2nc3ccccc3nc2N2CCCCC2)cc1`?
core dimer inh: inactive; Tb MetRS inh: inactive; Lipid droplet: 73.2; NS3 helicase inh: inactive; Hep lipid conf: 108.4; AML12 tox img: inactive; AML12 tox conf: inactive

Results for Cc1ccc2nc(Nc3ccc(F)cc3)c3nncn3c2c1 ?
core dimer inh: inactive; Tb MetRS inh: inactive; Lipid droplet: 59.2; NS3 helicase inh: inactive; Hep lipid conf: inactive; AML12 tox img: inactive; AML12 tox conf: inactive

Results for COC(=O)C[C@@H]1CC[C@@H](NC(=O)C2CCC2)[C@@H](CO)O1 ?
Tb MetRS inh: inactive

How did COc1cc2c3c(cccc3c1)C(=O)N(CCN1CCCC1)C2=O do in these assays?
Tb MetRS inh: inactive

Results for COc1cccc(-c2cc(C(=O)Nc3ccc([N+](=O)[O-])cn3)c3ccccc3n2)c1 ?
core dimer inh: inactive; Tb MetRS inh: inactive; Lipid droplet: 57.2; NS3 helicase inh: inactive; Hep lipid conf: 74.6; AML12 tox img: inactive; AML12 tox conf: inactive

How did CCCCc1ccc(N=N/C(C(=O)Nc2ccccc2OC)=C(/C)O)cc1 do in these assays?
core dimer inh: inactive; Tb MetRS inh: inactive; Lipid droplet: inactive; NS3 helicase inh: inactive

Results for Oc1[nH]c2ccccc2c1N=Nc1nc(Nc2ccccc2)nc(N2CCOCC2)n1 ?
core dimer inh: inactive; Tb MetRS inh: inactive; Lipid droplet: 60; NS3 helicase inh: inactive; Hep lipid conf: inactive; AML12 tox img: 20
